Laboratory results as given in ChEMBL document CHEMBL1150273, “Aza-peptidyl Michael acceptors. A new class of potent and selective inhibitors of asparaginyl endopeptidases (legumains) from evolutionarily diverse pathogens” (J Med Chem, 2008).
Each block holds one compound with its values, some of them ahead of it. Calls of active or inactive are those of the source. The calls are words filed in the database; no cut-off is given here.

Legend:
Legumain (Homo sapiens) = molecular target: T1, Legumain (Homo sapiens) (UniProt Q99538); assay: Inhibition of human AE assessed as ratio of pseudo-first-order inhibition rate constant to inhibitor concentration
T1 sequence (whole entry): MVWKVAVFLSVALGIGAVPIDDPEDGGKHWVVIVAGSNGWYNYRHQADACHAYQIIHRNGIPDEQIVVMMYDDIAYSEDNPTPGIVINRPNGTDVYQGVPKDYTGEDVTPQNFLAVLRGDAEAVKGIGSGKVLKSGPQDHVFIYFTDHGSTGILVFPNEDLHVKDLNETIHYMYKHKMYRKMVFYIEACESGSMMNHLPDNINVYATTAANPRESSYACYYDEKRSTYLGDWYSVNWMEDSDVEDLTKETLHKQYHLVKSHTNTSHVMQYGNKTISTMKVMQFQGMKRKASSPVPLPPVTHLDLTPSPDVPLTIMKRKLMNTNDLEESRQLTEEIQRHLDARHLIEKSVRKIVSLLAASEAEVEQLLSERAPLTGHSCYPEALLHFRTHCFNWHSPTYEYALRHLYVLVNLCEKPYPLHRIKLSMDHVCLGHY
How it was run: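 Human AE; inhibitor and substrate incubated at 25 °C in 20 mM citric acid, 60 mM Na2HPO4, 1 mM EDTA, 0.1% CHAPS, pH 5.8 before enzyme addition.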

[1] = molecular target: Lys-gingipain HG66 (Porphyromonas gingivalis) (UniProt P72197); assay: Inhibition of Porphyromonas gingivalis gingipain K assessed as ratio of pseudo-first-order inhibition rate constant to inhibitor concentration
How it was run: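 Gingipain K diluted to 4.61 nM in 0.2 M Tris-HCl, 0.1 M NaCl, 5 mM CaCl2, 2 mM DTT, pH 8.0 and incubated with inhibitor (DMSO) at room temperature; aliquots taken at intervals into buffer with Suc-Ala-Phe-Lys-AMC; fluorescence at 465 nm; pseudo-first-order kinetics.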

Caspase-3 (Homo sapiens) = molecular target: T2, Caspase-3 (Homo sapiens) (UniProt P42574); assay: Inhibition of caspase 3 assessed as ratio of pseudo-first-order inhibition rate constant to inhibitor concentration
T2 sequence (whole entry): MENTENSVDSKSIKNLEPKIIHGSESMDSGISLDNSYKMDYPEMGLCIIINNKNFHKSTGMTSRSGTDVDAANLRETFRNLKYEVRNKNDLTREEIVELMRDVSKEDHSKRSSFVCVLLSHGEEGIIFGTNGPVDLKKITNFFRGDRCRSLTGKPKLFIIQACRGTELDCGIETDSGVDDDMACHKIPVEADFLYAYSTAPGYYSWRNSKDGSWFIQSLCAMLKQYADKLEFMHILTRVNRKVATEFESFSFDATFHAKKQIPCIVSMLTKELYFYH
How it was run: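 Caspase-3 (1 nM final) preactivated 10 min at 37 °C in 40 mM Pipes, 200 mM NaCl, 0.2% CHAPS, 20% sucrose mixed 1:1 with 20 mM DTT, pH 7.2; enzyme added to inhibitor plus Ac-Asp-Glu-Val-Asp-AMC; progress curves 20 min at 37 °C (ex 360, em 465 nm); duplicates; rates corrected for substrate (KM 9.7 µM).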

[2] = (§1) Inhibition of Schistosoma mansoni AE expressed in Pichia pastoris after 20 mins
How it was run: (§2)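 Recombinant AE zymogens expressed in Pichia pastoris; SmAE and TvAE1 autoactivated in 0.5 M sodium acetate, 4 mM DTT, pH 4.5, 37 °C, 3 h to overnight; IrAE used without activation. Buffer 0.1 M citrate phosphate, 4 mM DTT, pH 6.8 (SmAE, TvAE1) or pH 5.5 (IrAE). Inhibitor 2.0–0.0002 µM final, 20 min preincubation at room temperature; 10 µM final Cbz-Ala-Ala-Asn-AMC, 20 min; IC50 from RFU/min vs concentration.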

Papain (Carica papaya) = molecular target: T3, Papain (Carica papaya) (UniProt P00784); assay: Inhibition of papain assessed as ratio of pseudo-first-order inhibition rate constant to inhibitor concentration
T3 sequence (whole entry): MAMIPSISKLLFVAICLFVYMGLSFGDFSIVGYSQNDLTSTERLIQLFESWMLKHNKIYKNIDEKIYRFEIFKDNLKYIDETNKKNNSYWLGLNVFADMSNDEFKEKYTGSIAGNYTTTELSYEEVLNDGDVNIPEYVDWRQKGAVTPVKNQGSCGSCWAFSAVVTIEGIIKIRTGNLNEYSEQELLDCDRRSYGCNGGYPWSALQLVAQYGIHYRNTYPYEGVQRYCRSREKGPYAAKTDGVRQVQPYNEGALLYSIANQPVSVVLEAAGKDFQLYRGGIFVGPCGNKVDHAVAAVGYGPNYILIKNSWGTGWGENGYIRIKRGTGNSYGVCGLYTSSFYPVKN
How it was run: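 Papain, about 0.29 mg/mL, incubated with inhibitor in 50 mM Hepes, 2.5 mM DTT, 2.5 mM EDTA, pH 7.5; aliquots taken over time into 53.7 µM Cbz-Phe-Arg-pNA; p-nitroanilide release read at 405 nm at room temperature; pseudo-first-order inactivation kinetics.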

[3] = Inhibition of Trichomonas vaginalis G3 AE1 expressed in Pichia pastoris after 20 mins; how it was run: as §2
[4] = molecular target: Cathepsin B (Homo sapiens) (UniProt P07858); assay: Inhibition of cathepsin B assessed as ratio of pseudo-first-order inhibition rate constant to inhibitor concentration
[5] = molecular target: T4, Calpain-1 catalytic subunit (Homo sapiens) (UniProt P07384); assay: Inhibition of calpain 1 assessed as ratio of pseudo-first-order inhibition rate constant to inhibitor concentration
T4 sequence (whole entry): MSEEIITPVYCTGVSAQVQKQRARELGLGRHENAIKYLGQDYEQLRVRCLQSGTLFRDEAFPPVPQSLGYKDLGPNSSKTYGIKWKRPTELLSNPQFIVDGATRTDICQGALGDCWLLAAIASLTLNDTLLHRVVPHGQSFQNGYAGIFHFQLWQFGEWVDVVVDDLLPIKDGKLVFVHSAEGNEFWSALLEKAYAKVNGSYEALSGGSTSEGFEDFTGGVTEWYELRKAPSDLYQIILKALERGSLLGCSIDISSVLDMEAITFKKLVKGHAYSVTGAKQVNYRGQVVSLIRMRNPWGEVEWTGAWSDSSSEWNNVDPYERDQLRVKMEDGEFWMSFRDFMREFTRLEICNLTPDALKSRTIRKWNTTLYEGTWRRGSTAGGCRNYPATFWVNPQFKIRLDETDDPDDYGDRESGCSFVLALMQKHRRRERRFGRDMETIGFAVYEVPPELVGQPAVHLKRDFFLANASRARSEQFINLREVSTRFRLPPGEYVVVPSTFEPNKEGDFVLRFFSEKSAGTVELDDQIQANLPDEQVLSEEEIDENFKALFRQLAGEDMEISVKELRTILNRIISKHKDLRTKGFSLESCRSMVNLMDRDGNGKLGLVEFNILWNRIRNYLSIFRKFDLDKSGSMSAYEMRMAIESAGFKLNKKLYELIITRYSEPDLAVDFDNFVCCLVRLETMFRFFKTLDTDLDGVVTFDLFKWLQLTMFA

[6] = Inhibition of Ixodes ricinus AE expressed in Pichia pastoris after 20 mins; how it was run: as §2
Caspase-8 (Homo sapiens) = Caspase-8 (Homo sapiens) (UniProt Q14790); assay: Inhibition of caspase 8 assessed as ratio of pseudo-first-order inhibition rate constant to inhibitor concentration
How it was run: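 Caspase-8 at 50 nM final, assayed in the same Pipes/NaCl/CHAPS/sucrose/DTT buffer, pH 7.2, 37 °C with Ac-Asp-Glu-Val-Asp-AMC by the progress curve method; inhibitor stocks 5 × 10^-3 to 2.42 × 10^-6 M in DMSO; rates corrected for substrate using KM 6.79 µM.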

[7] = molecular target: T5, Clostripain (Clostridium histolyticum) (UniProt P09870); assay: Inhibition of sClostridium histolyticum clostripain assessed as ratio of pseudo-first-order inhibition rate constant to inhibitor concentration; details: Hathewaya histolytica
T5 sequence (whole entry): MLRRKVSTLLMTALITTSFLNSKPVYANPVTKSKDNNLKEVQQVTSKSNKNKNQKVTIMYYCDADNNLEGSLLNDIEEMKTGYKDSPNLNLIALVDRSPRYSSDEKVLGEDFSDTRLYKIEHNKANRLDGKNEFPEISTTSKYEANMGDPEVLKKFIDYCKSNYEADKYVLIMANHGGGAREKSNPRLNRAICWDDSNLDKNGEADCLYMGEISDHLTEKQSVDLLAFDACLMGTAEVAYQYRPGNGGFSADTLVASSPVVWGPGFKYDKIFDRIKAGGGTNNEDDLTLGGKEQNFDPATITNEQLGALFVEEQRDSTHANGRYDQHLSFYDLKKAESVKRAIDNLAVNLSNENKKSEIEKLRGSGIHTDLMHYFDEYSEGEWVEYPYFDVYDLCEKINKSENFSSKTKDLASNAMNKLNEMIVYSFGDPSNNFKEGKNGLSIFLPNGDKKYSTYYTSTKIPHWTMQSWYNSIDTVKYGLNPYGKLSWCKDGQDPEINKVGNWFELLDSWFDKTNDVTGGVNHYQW
How it was run: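 Clostripain activated in 8 mM DTT, then incubated with inhibitor (DMSO) in 20 mM Tris-HCl, 10 mM CaCl2, 0.005% Brij 35, 2 mM DTT, pH 7.6; aliquots taken at intervals into buffer with Cbz-Phe-Arg-AMC; fluorescence at 465 nm; pseudo-first-order kinetics.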

Caspase-6 (Homo sapiens) = molecular target: T6, Caspase-6 (Homo sapiens) (UniProt P55212); assay: Inhibition of caspase 6 assessed as ratio of pseudo-first-order inhibition rate constant to inhibitor concentration
T6 sequence (whole entry): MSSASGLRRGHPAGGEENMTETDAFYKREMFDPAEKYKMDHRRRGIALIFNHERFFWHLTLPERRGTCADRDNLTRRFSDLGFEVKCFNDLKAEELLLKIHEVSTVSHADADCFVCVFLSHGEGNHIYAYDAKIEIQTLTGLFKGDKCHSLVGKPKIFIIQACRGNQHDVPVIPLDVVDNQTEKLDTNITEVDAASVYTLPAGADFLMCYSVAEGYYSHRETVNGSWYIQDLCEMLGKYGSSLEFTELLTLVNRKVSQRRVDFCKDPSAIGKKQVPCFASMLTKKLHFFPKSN
How it was run: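 Caspase-6 at 5 nM final, assayed in the same Pipes/NaCl/CHAPS/sucrose/DTT buffer, pH 7.2, 37 °C with Ac-Asp-Glu-Val-Asp-AMC by the progress curve method; inhibitor stocks 5 × 10^-3 to 2.42 × 10^-6 M in DMSO; rates corrected for substrate using KM 236.35 µM.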

Schistosoma mansoni [8] = assay: as §1; how it was run: as §2
[9] = Stability assessed as half life in citrate phosphate buffer at pH 6.8 in presence of dithiothreitol; type: physicochemical; details: citrate phosphate buffer with dithiothreitol
Sus scrofa = species on record: Sus scrofa; assay: Inhibition of pig AE assessed as ratio of pseudo-first-order inhibition rate constant to inhibitor concentration
How it was run: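 Pig AE in 39.5 mM citric acid, 121 mM Na2HPO4, 1 mM EDTA, 0.1% CHAPS, 0.015% Brij, 1 mM DTT.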

Schistosoma mansoni [10] = assay: Inhibition of Schistosoma mansoni AE assessed as ratio of pseudo-first-order inhibition rate constant to inhibitor concentration
How it was run: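 Autoactivated recombinant SmAE added to six inhibitor concentrations (0–1 µM final) in 0.1 M citrate phosphate, 2 mM DTT, pH 6.8 with 20 µM Cbz-Ala-Ala-Asn-AMC; progress followed every 2 s for 30 min at 25 °C (ex 355, em 460 nm); kobs/[I] by nonlinear regression, corrected for substrate by factor 1.33.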

Ratio [1]: 1 M⁻¹ s⁻¹ | Activity (Caspase-3 (Homo sapiens)): inactive | Activity (Papain (Carica papaya)): inactive | IC50 [3]: 50 nM | Activity [4]: inactive | Activity [5]: inactive | Activity (Caspase-8 (Homo sapiens)): inactive | Activity [7]: inactive | Activity (Caspase-6 (Homo sapiens)): inactive
SMILES: C[C@H](NC(=O)OCc1ccccc1)C(=O)N[C@@H](C)C(=O)NN(CC(N)=O)C(=O)/C=C/C(=O)N1CCc2ccccc21
IC50 [2]: 70 nM | IC50 [6]: 18 nM

Activity [1]: inactive | Activity (Caspase-3 (Homo sapiens)): inactive | Ratio (Papain (Carica papaya)): 12 M⁻¹ s⁻¹ | IC50 [3]: 10 nM | Activity [4]: inactive | Activity [5]: inactive | Activity (Caspase-8 (Homo sapiens)): inactive | Activity [7]: inactive | Activity (Caspase-6 (Homo sapiens)): inactive
SMILES: C[C@H](NC(=O)OCc1ccccc1)C(=O)N[C@@H](C)C(=O)NN(CC(N)=O)C(=O)/C=C/C(=O)NCCc1ccccc1
IC50 [2]: 600 nM | IC50 [6]: 350 nM

IC50 [3]: ≥ 10000 nM
SMILES: C[C@H](NC(=O)OCc1ccccc1)C(=O)N[C@@H](C)C(=O)NN(CC(N)=O)C(=O)/C=C/C(=O)c1ccccc1
Activity (Schistosoma mansoni [8]): inactive | IC50 [6]: > 20000 nM

half-life [9]: 2.5 min | IC50 [3]: 5 nM
SMILES: C[C@H](NC(=O)OCc1ccccc1)C(=O)N[C@@H](C)C(=O)NN(CC(N)=O)C(=O)/C=C/C(=O)OCc1ccccc1
IC50 [6]: < 1 nM

IC50 [3]: 8000 nM
SMILES: C/C=C/C=C/C(=O)N(CC(N)=O)NC(=O)[C@H](C)NC(=O)[C@H](C)NC(=O)OCc1ccccc1
Activity (Schistosoma mansoni [8]): inactive

The remaining lines, values behind:

SMILES: Cc1ccc(C)c(C(=O)OCC(=O)[C@H](CC(N)=O)NC(=O)OCc2ccccc2)c1
Ratio (Legumain (Homo sapiens)): 109000 M⁻¹ s⁻¹

SMILES: C[C@H](NC(=O)OCc1ccccc1)C(=O)N[C@@H](C)C(=O)NN(CC(N)=O)C(=O)CCl
Ratio (Sus scrofa): 139000 M⁻¹ s⁻¹

SMILES: CCOC(=O)[C@H]1O[C@@H]1C(=O)N(CC(N)=O)NC(=O)[C@H](C)NC(=O)[C@H](C)NC(=O)OCc1ccccc1
Ratio (Schistosoma mansoni [10]): 17400 M⁻¹ s⁻¹ | IC50 [2]: 53 nM | Ratio (Sus scrofa): 43000 M⁻¹ s⁻¹

SMILES: C[C@H](NC(=O)OCc1ccccc1)C(=O)N[C@@H](C)C(=O)NN(CC(N)=O)C(=O)COC(=O)c1ccccc1
Ratio (Sus scrofa): 13 M⁻¹ s⁻¹

SMILES: C=CCOC(=O)/C=C/C(CC(N)=O)NC(=O)[C@H](C)NC(=O)[C@H](C)NC(=O)OCc1ccccc1 (stereo partly specified)
Ratio (Sus scrofa): 776 M⁻¹ s⁻¹

SMILES: CCN(CC)C(=O)/C=C/C(=O)N(CC(N)=O)NC(=O)[C@H](C)NC(=O)[C@H](C)NC(=O)OCc1ccccc1
Ratio (Schistosoma mansoni [10]): 17400 M⁻¹ s⁻¹ | Activity (Schistosoma mansoni [8]): inactive | IC50 [3]: 2000 nM | IC50 [6]: 2700 nM
